Bioassay records (PubChem BioAssay)
TMEM16A act = activators or potentiators of mouse TMEM16A chloride channel; B-score at 10 µM; HEK293 TMEM16A/YFP-H148Q/I152L, iodide quench fluorescence; hits give low values; Q8BHY3; 0.3% of 340,000 active;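 active = fluorescence-ratio B-score plate-corrected deviation score at least 3 library SD below zero, with starting fluorescence score within 5 deviations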;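 note: channel opened by trigger with iodide after compound preincubation; score built on the fluorescence ratio of max minus min over baseline; more negative score means more quench and so TMEM16A activation or potentiation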
Beta apoptosis = beta cell apoptosis inhibition; INS-1E cytokine-induced death, ATP luminescence, 48 h; percent of positive-control rescue, neutral wells zero; protection from apoptosis, % (no concentration beside the values); 0.8% of 300,000 active; AID 435005;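 active = Every replicate reaches about 75%, or at least half do and their mean reaches it too, limit read from the data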;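 note: 0% = cytokine-treated negative control wells and 100% = positive control rescue; higher means more ATP so stronger rescue from cytokine killing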
MC4R barr agon = agonists of human melanocortin 4 receptor (MC4R) beta-arrestin | P32245 | activation, % at 8.9 µM | 0.98% of 360,000 active | AID 540308 | U2OS MC4R beta-arrestin complementation, luminescence; percent of melanotan II response, DMSO zero;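 active = activation above a per-plate cutoff, the mean activation of sample wells on that plate plus 3 SD, cut at about 8% in these data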
Target sequence (P32245 whole entry, looked up): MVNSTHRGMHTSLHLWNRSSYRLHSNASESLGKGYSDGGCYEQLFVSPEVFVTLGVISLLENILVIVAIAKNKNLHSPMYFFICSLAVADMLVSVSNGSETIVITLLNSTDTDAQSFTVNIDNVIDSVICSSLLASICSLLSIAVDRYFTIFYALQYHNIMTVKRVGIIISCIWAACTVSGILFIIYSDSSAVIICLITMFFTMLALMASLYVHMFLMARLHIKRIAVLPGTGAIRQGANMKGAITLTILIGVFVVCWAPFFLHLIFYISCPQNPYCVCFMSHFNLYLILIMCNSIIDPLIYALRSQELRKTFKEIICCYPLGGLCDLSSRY
CSC inhib = blocks cancer stem cells. inhibition, % at 7.5 µM. 1.1% of 300,000 active. cancer stem cell-like cells viability, luminescence. AID 2717; in the data active = inhibition above about 75%; tested in HMLE shEcad cells
ANO1 block = inhibitors of mouse TMEM16A calcium-activated chloride channel. Q8BHY3. HEK293 TMEM16A/YFP iodide influx fluorescence, ionomycin. normalized B-score (activity score, 25-100; higher = stronger inhibition) at 10 µM. 1.2% of 310,000 active;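 active = ratio plate-corrected score three or more library SD toward inhibition, starting fluorescence score within five deviations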;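 note: score derived from kinetic fluorescence span divided by baseline fluorescence per well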
MC4R antag cAMP = human MC4R antagonism in cAMP assay; P32245; MC4R-expressing cells, MTII-stimulated cAMP, LANCE TR-FRET; inhibition, % at 6.5 µM; 0.48% of 360,000 active; AID 540295;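 active = inhibition above its plate's cutoff, the mean of tested wells on that plate plus 3 SD, cut at about 29% in these data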;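 note: 0% = Melanotan II alone and 100% = Melanotan II plus saturating MCL0020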
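System: U2OS cells stably expressing human melanocortin 4 receptor (MC4R). Reagent: Melanotan II challenge after compound preincubation. Doses: 6.5 µM. Times: 30-min compound, 1-h challenge, 1-h detection, room temperature. Measured by: TR-FRET with Eu-cAMP and labeled anti-cAMP, 671 nm. Replicates: singlicate.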
TMEM16A reconf = TMEM16A (mouse) chloride channel inhibition, re-confirmation | 39% of 2,300 active | inhibition, % at 10 µM | shares compounds with ANO1 block | HEK293 TMEM16A/YFP-H148Q, iodide quench fluorescence; ionomycin added to raise cell calcium;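 active = mean duplicate percent inhibition, scaled so buffer wells are 0 and the reference blocker 100, over three buffer SD above buffer mean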
TMEM16A Ca cntr = alters calcium mobilization in TMEM16A HEK293 cells, counter-screen. shares compounds with ANO1 block. TMEM16A/YFP HEK293, Fluo4 calcium mobilization. calcium response (% of ionomycin), % at 10 µM. 2% of 2,300 active;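 active = duplicate-averaged calcium signal over 20% of the ionomycin maximum, relative to buffer baseline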;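 note: each well's signal is peak minus trough fluorescence divided by its pre-addition baseline; 0% = buffer wells and 100% = ionomycin wells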
YFP-HEK293 quench = parental YFP-HEK293 iodide quench counter-screen activity. 2,300 tested, under 10 active. AID 652233. ionomycin. YFP ratio F(max-min)/F0 at 10 µM. shares compounds with ANO1 block;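 active = yellow fluorescent protein signal ratio exceeding the buffer control mean by over 5 SD of those controls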;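 note: ratio is mean of duplicate wells from kinetic YFP trace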
ClC-1 rat inh = blocks the rat ClC-1 voltage-dependent chloride channel | shares compounds with ANO1 block | CHO ClC-1-YFP, iodide influx fluorescence quench; iodide control reads 0, buffer control 100 | 2,300 tested, under 10 active | ratio percent, % at 10 µM;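 active = duplicate-mean ratio percent above the mean of iodide-only control wells, which defines zero, plus 5 of their SD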;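 note: higher percent means stronger block of ClC-1 iodide influx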
Numbers without * were called inactive; i = inactive; x = no result shown; ! = a repeat was not active. This is a sample that favours compounds with a hit; in the whole collection about 3.8% have one here.

SMILES	TMEM16A act	Beta apoptosis	MC4R barr agon	CSC inhib	ANO1 block	MC4R antag cAMP	TMEM16A reconf	TMEM16A Ca cntr	YFP-HEK293 quench	ClC-1 rat inh
Cc1sc(NC(=O)CSc2nnc3scc(-c4ccccc4)n23)c(C#N)c1C	i	10	16*	-16	25*	6	i	i	-1.1	-8
CC(C)CC(N)c1csc(Nc2ccccn2)n1 (centres undefined)	x	x	-1	x	x	11	x	x	x	x
CC1(C)C(CO)=CC(=O)C2=C1SCC(=O)N2	i	0	-2	-7	100*	7	i	i	-1.1	2
CCOC(=O)c1c(C)c(C(=O)N2CCN(C(=O)c3ccco3)CC2)c(C)n1C	i	-4	-2	-4	100*	-10	i	i	-1	0
O=c1c2ccccc2nnn1Cc1ccc(Br)cc1	i	-7	-1	-4	i	0	x	x	x	x
CNS(=O)(=O)c1cccc(C(=O)OCC(=O)c2cc(C)n(-c3ccc4c(c3)OCO4)c2C)c1	i	-5	-2	-4	25*	11	i	i	-0.95	-8
COc1ccc(-n2nnnc2S(=O)(=O)Cc2ccc(C(=O)O)cc2)cc1	i	-28	-1	51	i	9	x	x	x	x
Cc1ccc(N2CCN(S(=O)(=O)c3ccc(Cl)s3)CC2C)cc1 (centres undefined)	i	3	0	1	25*	-3	i	i	-0.81	-10
COc1ccc(/C=N/NC(=O)c2cccc(S(=O)(=O)N3CCCC3)c2)cc1O	i	-7	0	x	x	-4	x	x	x	x
O=C(CSc1ccccn1)N1CCN(c2cccc(Cl)c2)CC1	i	x	1	8	25*	7	i	i	-0.89	-14
Cc1ccc(-n2c(C)cc(C(=O)CSc3nncs3)c2C)cc1	i	x	2	x	100*	-9	50%*	i	-0.9	-18
COC(=O)/C(=C(O)\C=C\c1ccccc1[N+](=O)[O-])c1nc2ccccc2[nH]1	i	6	4	x	i	19	x	x	x	x
Fc1ccc(NC(=S)Nc2cccnc2)cc1Cl	i	-2	0	3	25*	21	i	i	-0.81	-10
N#C/C(=C\c1ccc(C#N)cc1)C(=O)c1ccccc1	i	0	0	11	i	1	x	x	x	x
CCc1nnc(NC(=O)c2nn(-c3ccccc3)nc2C)s1	i	3	1	-10	i	20	x	x	x	x
Cc1ccc(-c2csc(NC(=O)CSC3=NCCS3)n2)cc1	i	-2	1	-4	100*	8	51%*	i	-0.9	-14
C/C(=C\C(=O)c1ccccc1)NCc1ccc(F)cc1	i	x	-1	10	i	3	x	x	x	x
Cc1nc(NCCc2ccccc2)c2oc3ccccc3c2n1	i	19	0	-7	25*	0	i	i	-1	-24
C(/C=C/c1ccccc1)=N/N1CCN(c2ccccc2)CC1	i	-1	-2	-11	25*	-1	i	i	-0.93	-12
Cc1cccc(S(=O)(=O)C(C#N)c2nc3ccccc3nc2N2CCOCC2)c1 (centres undefined)	i	2	0	x	100*	17	i	i	-1	-14
CCOC(=O)c1c(-c2cccs2)csc1NC(=O)C(C)(C)C	i	11	1	x	25*	3	33%*	i	-1.1	-6
CCc1nc(SCC(=O)c2ccc3c(c2)OCCO3)c2ccccc2n1	i	-18	0	7	i	-1	x	x	x	x
C=C(C)C1Cc2c(C)nn(-c3cccc4ccccc34)c2C1 (centres undefined)	i	66	2	96*	25*	11	46%*	i	-0.91	-9
O=C(Nc1ccccc1N1CCCCC1)c1ccccc1F	i	-1	0	-2	25*	-4	i	i	-0.91	-4
O=C(Nc1cccnc1)Nc1ccccc1Cl	i	1	0	-4	100*	3	i	i	-0.91	-6
SMILES	TMEM16A act	Beta apoptosis	MC4R barr agon	CSC inhib	ANO1 block	MC4R antag cAMP	TMEM16A reconf	TMEM16A Ca cntr	YFP-HEK293 quench	ClC-1 rat inh
Fc1ccc(NC(=S)Nc2ccccc2OC(F)F)cc1Cl	i	6	-2	x	100*	-1	63%*	i	-1.4	-30
COc1ccccc1C(=O)COC(=O)C1CCN(S(=O)(=O)c2ccccc2)CC1	x	x	-1	x	x	0	x	x	x	x
O=C(c1ccc(Cl)cc1)C1CCCN(Cc2cnn(-c3ccccc3)c2)C1 (centres undefined)	i	-1	-1	5	100*	6	33%*	i	-0.91	-2
C#CCOCCOCCOCCNc1nc(N2CCN(C(=O)CCCCCCCCCCNC(=O)[C@H](CCCCN)n3cc(CCO)nn3)CC2)nc(N2CCN(C(=O)CCCCCCCCCCNC(=O)[C@H](CCCCN)n3cc(CCO)nn3)CC2)n1	i	-3	0	7	i	4	x	x	x	x
CC1=NN(c2ccccc2)C(=O)C1=Cc1ccccc1	x	x	-1	x	x	5	x	x	x	x
O=[N+]([O-])c1cc([N+](=O)[O-])c2nonc2c1Nc1ccc(O)cc1	i	0	-1	-9	i	2	x	x	x	x
N#Cc1nc(N2CCCC2)nc(N2CCCC2)n1	i	-8	0	-7	100*	-6	22%*	i	-0.92	0
COc1ccc(-n2ncc(C(C)NS(=O)(=O)c3ccc(C)s3)c2C)cc1 (centres undefined)	i	-9	1	-21	i	18	x	x	x	x
CCOC(=O)c1c(NC(=O)Cn2cnc([N+](=O)[O-])n2)sc2c1CCCC2	i	0	2	13	i	-4	x	x	x	x
CN(C)C(=O)CNc1ccn2nc(-c3cccc(Cl)c3)cc2n1	x	x	0	x	x	0	x	x	x	x
CC1CC(C)CN(C(=O)/C(=C\c2ccccc2)c2ccccc2)C1 (centres undefined)	i	51	7	-2	i	-6	x	x	x	x
